Test results from ChEMBL document CHEMBL4152188, “Design, synthesis and biological evaluation of C(4) substituted monobactams as antibacterial agents against multidrug-resistant Gram-negative bacteria” (Eur J Med Chem, 2018).
In brackets after ≈: the same amount, converted by molar mass.

Key:
Assay type in all cases: functional
Klebsiella pneumoniae [1] = assay: Antibacterial activity against KPC-2 producing Klebsiella pneumoniae isolate 209632 after 18 hrs by CLSI broth microdilution method; details: isolate 209632, 18 h
Escherichia coli [2] = assay: Antibacterial activity against Escherichia coli isolate 210737 after 18 hrs in presence of BPL by CLSI broth microdilution method; details: isolate 210737, 18 h
Summary of the method: (§1)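 CLSI broth microdilution against clinical isolates (ESBL E. coli, KPC-2 MDR K. pneumoniae, IMP-4 MDR P. aeruginosa; five per species). Iron limitation: Mueller-Hinton broth supplemented with 16 mg/liter 2,2'-bipyridyl to complex iron and induce iron uptake systems. Read-out: MIC.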

Pseudomonas aeruginosa [3] = assay: Antibacterial activity against IMP-4 producing Pseudomonas aeruginosa isolate 208247 after 18 hrs in presence of BPL by CLSI broth microdilution method; details: isolate 208247, 18 h; summary of the method: as §1
Escherichia coli [4] = assay: Antibacterial activity against extended-spectrum beta-lactamase producing Escherichia coli isolate 209285 after 18 hrs in presence of BPL by CLSI broth microdilution method; details: isolate 209285, 18 h; summary of the method: as §1
Pseudomonas aeruginosa [5] = assay: Antibacterial activity against IMP-4 producing Pseudomonas aeruginosa isolate 208247 after 18 hrs by CLSI broth microdilution method; details: isolate 208247, 18 h
Escherichia coli [6] = assay: Antibacterial activity against extended-spectrum beta-lactamase producing Escherichia coli isolate 208687 after 18 hrs by CLSI broth microdilution method; details: isolate 208687, 18 h
Pseudomonas aeruginosa [7] = assay: Antibacterial activity against IMP-4 producing Pseudomonas aeruginosa isolate 209321 after 18 hrs by CLSI broth microdilution method; details: isolate 209321, 18 h
Pseudomonas aeruginosa [8] = assay: Antibacterial activity against IMP-4 producing Pseudomonas aeruginosa isolate 209321 after 18 hrs in presence of BPL by CLSI broth microdilution method; details: isolate 209321, 18 h; summary of the method: as §1
Pseudomonas aeruginosa [9] = assay: Antibacterial activity against IMP-4 producing Pseudomonas aeruginosa isolate 212886 after 18 hrs in presence of BPL by CLSI broth microdilution method; details: isolate 212886, 18 h; summary of the method: as §1
Pseudomonas aeruginosa [10] = assay: Antibacterial activity against IMP-4 producing Pseudomonas aeruginosa isolate 212886 after 18 hrs by CLSI broth microdilution method; details: isolate 212886, 18 h
Klebsiella pneumoniae [11] = assay: Antibacterial activity against KPC-2 producing Klebsiella pneumoniae isolate 209735 after 18 hrs in presence of BPL by CLSI broth microdilution method; details: isolate 209735, 18 h; summary of the method: as §1
Escherichia coli [12] = assay: Antibacterial activity against extended-spectrum beta-lactamase producing Escherichia coli isolate 208687 after 18 hrs in presence of BPL by CLSI broth microdilution method; details: isolate 208687, 18 h; summary of the method: as §1
Klebsiella pneumoniae [13] = assay: Antibacterial activity against KPC-2 producing Klebsiella pneumoniae isolate 209735 after 18 hrs by CLSI broth microdilution method; details: isolate 209735, 18 h
Klebsiella pneumoniae [14] = assay: Antibacterial activity against KPC-2 producing Klebsiella pneumoniae isolate 212423 after 18 hrs in presence of BPL by CLSI broth microdilution method; details: isolate 212423, 18 h; summary of the method: as §1
Escherichia coli [15] = assay: Antibacterial activity against extended-spectrum beta-lactamase producing Escherichia coli isolate 209285 after 18 hrs by CLSI broth microdilution method; details: isolate 209285, 18 h
Pseudomonas aeruginosa [16] = assay: Antibacterial activity against IMP-4 producing Pseudomonas aeruginosa isolate 209471 after 18 hrs by CLSI broth microdilution method; details: isolate 209471, 18 h
Klebsiella pneumoniae [17] = assay: Antibacterial activity against KPC-2 producing Klebsiella pneumoniae isolate 212423 after 18 hrs by CLSI broth microdilution method; details: isolate 212423, 18 h
Escherichia coli [18] = assay: Selectivity index, ratio of MIC for against extended-spectrum beta-lactamase producing Escherichia coli isolate 208687 to MIC for extended-spectrum beta-lactamase producing Escherichia coli isolate 208687 in presence of BPL
Pseudomonas aeruginosa [19] = assay: Antibacterial activity against IMP-4 producing Pseudomonas aeruginosa isolate 209471 after 18 hrs in presence of BPL by CLSI broth microdilution method; details: isolate 209471, 18 h; summary of the method: as §1
Klebsiella pneumoniae [20] = assay: Antibacterial activity against KPC-2 producing Klebsiella pneumoniae isolate 212232 after 18 hrs in presence of BPL by CLSI broth microdilution method; details: isolate 212232, 18 h; summary of the method: as §1
Escherichia coli [21] = assay: Antibacterial activity against Escherichia coli isolate 210737 after 18 hrs by CLSI broth microdilution method; details: isolate 210737, 18 h
Escherichia coli [22] = assay: Antibacterial activity against extended-spectrum beta-lactamase producing Escherichia coli isolate 212648 after 18 hrs by CLSI broth microdilution method; details: isolate 212648, 18 h
Pseudomonas aeruginosa [23] = assay: Antibacterial activity against IMP-4 producing Pseudomonas aeruginosa isolate 207272 after 18 hrs in presence of BPL by CLSI broth microdilution method; details: isolate 207272, 18 h; summary of the method: as §1
Escherichia coli [24] = assay: Selectivity index, ratio of MIC for against extended-spectrum beta-lactamase producing Escherichia coli isolate 212648 to MIC for extended-spectrum beta-lactamase producing Escherichia coli isolate 212648 in presence of BPL
Klebsiella pneumoniae [25] = assay: Antibacterial activity against KPC-2 producing Klebsiella pneumoniae isolate 209632 after 18 hrs in presence of BPL by CLSI broth microdilution method; details: isolate 209632, 18 h; summary of the method: as §1
Klebsiella pneumoniae [26] = assay: Antibacterial activity against KPC-2 producing Klebsiella pneumoniae isolate 212232 after 18 hrs by CLSI broth microdilution method; details: isolate 212232, 18 h
Pseudomonas aeruginosa [27] = assay: Selectivity index, ratio of MIC for against IMP-4 producing Pseudomonas aeruginosa isolate 209321 to MIC for against IMP-4 producing Pseudomonas aeruginosa isolate 209321 in presence of BPL
Escherichia coli [28] = assay: Antibacterial activity against extended-spectrum beta-lactamase producing Escherichia coli isolate 106342 after 18 hrs by CLSI broth microdilution method; details: isolate 106342, 18 h
Escherichia coli [29] = assay: Selectivity index, ratio of MIC for against extended-spectrum beta-lactamase producing Escherichia coli isolate 209285 to MIC for extended-spectrum beta-lactamase producing Escherichia coli isolate 209285 in presence of BPL
Escherichia coli [30] = assay: Antibacterial activity against extended-spectrum beta-lactamase producing Escherichia coli isolate 212648 after 18 hrs in presence of BPL by CLSI broth microdilution method; details: isolate 212648, 18 h; summary of the method: as §1
Escherichia coli [31] = assay: Antibacterial activity against extended-spectrum beta-lactamase producing Escherichia coli isolate 106342 after 18 hrs in presence of BPL by CLSI broth microdilution method; details: isolate 106342, 18 h; summary of the method: as §1
Pseudomonas aeruginosa [32] = assay: Antibacterial activity against IMP-4 producing Pseudomonas aeruginosa isolate 207272 after 18 hrs by CLSI broth microdilution method; details: isolate 207272, 18 h
Escherichia coli [33] = assay: Selectivity index, ratio of MIC for against extended-spectrum beta-lactamase producing Escherichia coli isolate 106342 to MIC for extended-spectrum beta-lactamase producing Escherichia coli isolate 106342 in presence of BPL
Klebsiella pneumoniae [34] = assay: Antibacterial activity against KPC-2 producing Klebsiella pneumoniae isolate 212229 after 18 hrs in presence of BPL by CLSI broth microdilution method; details: isolate 212229, 18 h; summary of the method: as §1
Klebsiella pneumoniae [35] = assay: Antibacterial activity against KPC-2 producing Klebsiella pneumoniae isolate 212229 after 18 hrs by CLSI broth microdilution method; details: isolate 212229, 18 h
Escherichia coli [36] = assay: Selectivity index, ratio of MIC for against Escherichia coli isolate 210737 to MIC for Escherichia coli isolate 210737 in presence of BPL

MIC (Klebsiella pneumoniae [1]): > 64 µg/mL
MIC (Escherichia coli [2]): > 64 µg/mL
MIC (Pseudomonas aeruginosa [3]): > 64 µg/mL
MIC (Escherichia coli [4]): > 64 µg/mL
MIC (Pseudomonas aeruginosa [5]): > 64 µg/mL
MIC (Escherichia coli [6]): 64 µg/mL (≈ 118 µM)
MIC (Pseudomonas aeruginosa [7]): 64 µg/mL (≈ 118 µM)
MIC (Pseudomonas aeruginosa [8]): 64 µg/mL
MIC (Pseudomonas aeruginosa [9]): > 64 µg/mL
MIC (Pseudomonas aeruginosa [10]): > 64 µg/mL
MIC (Klebsiella pneumoniae [11]): > 64 µg/mL
MIC (Escherichia coli [12]): 2 µg/mL
MIC (Klebsiella pneumoniae [13]): > 64 µg/mL
MIC (Klebsiella pneumoniae [14]): > 64 µg/mL
MIC (Escherichia coli [15]): > 64 µg/mL
MIC (Pseudomonas aeruginosa [16]): > 64 µg/mL
MIC (Klebsiella pneumoniae [17]): > 64 µg/mL
MIC (Pseudomonas aeruginosa [19]): > 64 µg/mL
MIC (Klebsiella pneumoniae [20]): > 64 µg/mL
MIC (Escherichia coli [21]): > 64 µg/mL
MIC (Escherichia coli [22]): > 64 µg/mL
MIC (Pseudomonas aeruginosa [23]): > 64 µg/mL
MIC (Klebsiella pneumoniae [25]): > 64 µg/mL
MIC (Klebsiella pneumoniae [26]): > 64 µg/mL
MIC (Escherichia coli [28]): 64 µg/mL (≈ 118 µM)
MIC (Escherichia coli [30]): > 64 µg/mL
MIC (Escherichia coli [31]): 64 µg/mL
MIC (Pseudomonas aeruginosa [32]): > 64 µg/mL
MIC (Klebsiella pneumoniae [34]): > 64 µg/mL
MIC (Klebsiella pneumoniae [35]): > 64 µg/mL
SMILES: C=CC1[C@H](NC(=O)/C(=N\OC(c2cc(=O)c(O)cn2O)C(C)C)c2csc(N)n2)C(=O)N1S(=O)(=O)O (stereo partly specified)
Selectivity Index (Escherichia coli [18]): 32
Selectivity Index (Escherichia coli [24]): 1 - 32
Selectivity Index (Pseudomonas aeruginosa [27]): 1
Selectivity Index (Escherichia coli [29]): 1 - 32
Selectivity Index (Escherichia coli [33]): 1
Selectivity Index (Escherichia coli [36]): 1 - 32
